Laboratory results from ChEMBL document CHEMBL3232797, “Targeting Staphylococcus aureus quorum sensing with nonpeptidic small molecule inhibitors” (J Med Chem, 2014).
pIC50: −log10 of the molar value. In brackets after ≈: the same amount, converted by molar mass. Activity calls are given as the source filed them. The rule behind the calls is not given here.

Key:
Staphylococcus aureus [1] = assay: Inhibition of AIP-1-induced AgrC-I activation in Staphylococcus aureus RN6390B up to 100 uM after 55 mins by beta-lactamase reporter assay
Procedure, shortened: (§1)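 The reporter strain was S. aureus RN6390B (pRN6683) carrying agrP3::blaZ. It was grown overnight at 37 °C in CYGP with 5 μg/mL chloramphenicol, diluted 1/100, and grown to OD600 ≈ 0.4. Cells were exposed to AIP-1 (0.01 nM–10 μM) plus compound (0–100 μM) for 55 min at 37 °C, quenched with sodium azide, and read as β-lactamase activity by nitrocefin. Triplicates were run on ≥2 occasions, with IC50 fitted.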

Staphylococcus aureus [2] = assay: Antimicrobial activity against Staphylococcus aureus RN6390B assessed as growth inhibition up to 100 uM after 18 hrs by spectrophotometry; format: functional, organism-based
Procedure, shortened: (§2)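 Staphylococci were grown at 37 °C with shaking in LB, Mueller–Hinton or CYGP broth, with or without test compound. Growth curves were followed as OD600 over 18 h.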

[3] = Inhibition of AIP-1-induced AgrC-I activation in Staphylococcus aureus RN6390B after 55 mins by beta-lactamase reporter assay
Procedure, shortened: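 agrP3::blaZ reporter strain RN6390B (pRN6683) grown overnight at 37 °C in CYGP with 5 μg/mL chloramphenicol, diluted 1/100, grown with shaking to OD600 ≈ 0.4. Incubated with AIP-1 (0.01 nM to 10 μM) plus compounds (0–100 μM) for 55 min at 37 °C; quenched with sodium azide; β-lactamase read with nitrocefin. Triplicate, ≥2 independent occasions; IC50 fitted.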

Staphylococcus aureus [4] = assay: Antimicrobial activity against Staphylococcus aureus USA300 assessed as growth inhibition at 100 uM after 18 hrs by spectrophotometry; format: functional, organism-based; procedure, shortened: as §2
Staphylococcus aureus [5] = assay: Antimicrobial activity against Staphylococcus aureus RN6390B assessed as growth inhibition after 18 hrs by spectrophotometry; format: functional
[6] = Iron-chelating activity at 50 uM by Chrome Azurol S […] assay; format: physicochemical
Procedure, shortened: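 Chrome azurol S (CAS) assay with compounds at 50 μM. Desferrioxamine (10 μM) served as positive control and MeCN as solvent control.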

Staphylococcus aureus [7] = assay: Noncompetitive inhibition of AgrC-I in AIP-1-induced Staphylococcus aureus RN6390B assessed as reduction in maximum level of activation at 25 to 100 uM after 55 mins by kinetic study relative to control; procedure, shortened: as §1
Staphylococcus aureus [8] = assay: Inhibition of Staphylococcus aureus adherence to human nasal squamous epithelial cells at 10 uM after 1 hr; format: functional, organism-based; conditions: Epithelial cell
Procedure, shortened: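 Desquamated human nasal squamous epithelial cells, untreated or compound-treated, were incubated with S. aureus. Bound bacteria were counted per 100 nasal cells, as the mean of three experiments run in duplicate.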

Staphylococcus aureus [9] = assay: Antimicrobial activity against Staphylococcus aureus Newman in NMRI mouse septic arthritis model; format: functional, organism-based
Procedure, shortened: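 Mice were given test agent at 10 mg/kg body weight or PBS (control) and then challenged with S. aureus. Arthritis frequency and arthritic index were scored over a 10 day period.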

Staphylococcus aureus [10] = assay: Noncompetitive inhibition of AgrC-I in AIP-1-induced Staphylococcus aureus RN6390B at 25 to 100 uM after 55 mins by kinetic study; procedure, shortened: as §1
Staphylococcus aureus [11] = assay: Noncompetitive inhibition of AgrC-I in AIP-1-induced Staphylococcus aureus RN6390B at 5 to 25 uM after 55 mins by kinetic study; procedure, shortened: as §1

| Structure (SMILES) | inhibition (Staphylococcus aureus [1]) | growth inhibition (GI) (Staphylococcus aureus [2]) | pIC50 [3] | further results |
| --- | --- | --- | --- | --- |
| CCCCCCCCCCCC(=O)N[C@H]1CCOC1=O | inactive | inactive | – | – |
| CCCCCCC/C(O)=C1/C(=O)N[C@@H](CCO)C1=O | – | inactive | 4.38 | growth inhibition (GI) (Staphylococcus aureus [4]): inactive |
| CCC/C(O)=C1/C(=O)N[C@@H](CCO)C1=O | inactive | inactive | – | – |
| CCCCCCCCC/C(O)=C1\C(=O)CNC1=O | – | – | 4.52 | MIC (Staphylococcus aureus [5]): 100 µM (≈ 25.3 µg/mL) |
| CCCCC/C=C/CCC(=O)C1=C(O)COC1=O | – | – | 4.66 | MIC (Staphylococcus aureus [5]): 50 µM (≈ 12.6 µg/mL) |
| CCCCCCCCC/C(O)=C1/C(=O)N[C@@H](C)C1=O | – | – | 4.70 | MIC (Staphylococcus aureus [5]): 100 µM (≈ 26.7 µg/mL) |
| CCCC(=O)CC(=O)C1=C(O)COC1=O | inactive | inactive | – | – |
| CCCCCCCCCCC/C(O)=C1/C(=O)N[C@@H](CCO)C1=O | – | – | 4.89 | MIC (Staphylococcus aureus [5]): 25 µM (≈ 8.14 µg/mL) |
| CCCCCCCCCC/C(O)=C1/C(=O)N[C@@H](CCO)C1=O | – | – | 5.00 | MIC (Staphylococcus aureus [5]): 50 µM (≈ 15.6 µg/mL) |
| O=C(Cc1ccc(Br)cc1)C1=C(O)COC1=O | inactive | inactive | – | – |
| O=C1N[C@@H](CCO)C(=O)/C1=C(/O)CCCC1CCCCC1 | inactive | inactive | – | – |
| CCCCCCCCCC(=O)CC(=O)O[C@H]1CCOC1=O | inactive | inactive | – | – |
| O=C1N[C@@H](CCO)C(=O)/C1=C(/O)Cc1ccc([N+](=O)[O-])cc1 | inactive | inactive | – | – |
| CCCCCCCCC/C(O)=C1/C(=O)N[C@H](CCO)C1=O | – | inactive | 4.55 | – |
| O=C(COc1ccc(Br)cc1)C1=C(O)COC1=O | inactive | inactive | – | – |
| CCCCCCCCCC(=O)CC(=O)N[C@@H]1CCOC1=O | – | – | 4.43 | MIC (Staphylococcus aureus [5]): 100 µM (≈ 29.7 µg/mL) |
| CC(C)CCCCCCC(=O)C1=C(O)COC1=O | inactive | inactive | – | – |
| CCCCCCCCOC(=O)CC(=O)N[C@H]1CCOC1=O | inactive | inactive | – | – |
| CCCCCCCCNC(=O)CC(=O)N[C@H]1CCOC1=O | inactive | inactive | – | – |
| O=C(CCCC1CCCCC1)CC(=O)N[C@H]1CCOC1=O | inactive | inactive | – | – |
| CCCCCCCCCC(=O)CC(N)=O | inactive | inactive | – | – |

| Structure (SMILES) | inhibition (Staphylococcus aureus [1]) | growth inhibition (GI) (Staphylococcus aureus [2]) | pIC50 [3] | further results |
| --- | --- | --- | --- | --- |
| CCCCCCCCCC(=O)CC(=O)C1=C(O)COC1=O | inactive | inactive | – | – |
| CCCCCCCCC/C(O)=C1/C(=O)N[C@@H](CCO)C1=O | – | – | 4.38 | Activity [6]: Active; fold change (FC) (Staphylococcus aureus [7]): 10; inhibition (Staphylococcus aureus [8]): Active; Activity (Staphylococcus aureus [9]): inactive; MIC (Staphylococcus aureus [5]): 100 µM (≈ 29.7 µg/mL) |
| O=C(Cc1ccc([N+](=O)[O-])cc1)C1=C(O)COC1=O | inactive | inactive | – | – |
| CCCCCC/C=C\CCCC(=O)C1=C(O)COC1=O | – | inactive | 4.06 | – |
| CCCCCCCCCC(=O)CC(=O)N[C@H]1CCSC1=O | inactive | inactive | – | – |
| CCCCCCCCCC(O)CC(=O)N[C@H]1CCOC1=O (stereo not given in full) | inactive | inactive | – | – |
| CCCCCC(=O)C1=C(O)COC1=O | – | inactive | – | Activity [6]: Not Active |
| CCCCCCCCCC(=O)CC(=O)N[C@H]1CCC(=O)NC1=O | inactive | inactive | – | – |
| CCCCCCCCCC(=O)C1=C(O)COC1=O | – | – | 4.68 | Activity [6]: Not Active; MIC (Staphylococcus aureus [5]): 50 µM (≈ 12.7 µg/mL) |
| CCCCCCCCCC(=O)CC(=O)N[C@H]1CCOC1=O | – | – | 4.66 | inhibition (Staphylococcus aureus [10]): Active |
| CCCCC/C=C/CCC(=O)CC(=O)N[C@H]1CCOC1=O | inactive | inactive | – | – |
| O=C(CCCc1ccccc1)CC(=O)N[C@H]1CCOC1=O | inactive | inactive | – | – |
| CCCCCCCCCCCCC/C(O)=C1/C(=O)N[C@@H](CCO)C1=O | – | – | 4.85 | MIC (Staphylococcus aureus [5]): 12.5 µM (≈ 4.42 µg/mL) |
| CCCCCCCCCCCCCCCC(=O)C1=C(O)COC1=O | – | inactive | 4.89 | – |
| CCCCCCCCN(C)C(=O)CC(=O)N[C@H]1CCOC1=O | inactive | inactive | – | – |
| CCCCCCCCCC(=O)CC(=O)N[C@H]1CC(=O)NC1=O | inactive | inactive | – | – |
| CCCCCCCCCC(=O)CC(=O)Nc1nccs1 | inactive | inactive | – | – |
| CCCCCCCCCC(=O)CC(=O)N[C@@H](CCO)C(=O)O | inactive | inactive | – | – |
| CCCCCCCCCC(=O)CC(=O)N[C@H]1CCNC1=O | inactive | inactive | – | – |
| CCCCCCCCCCCC(=O)C1=C(O)COC1=O | – | – | 5.22 | Activity [6]: Not Active; inhibition (Staphylococcus aureus [11]): Active; MIC (Staphylococcus aureus [5]): 25 µM (≈ 7.06 µg/mL) |
